Sampled rows, rich in hits. Any-hit rate of the full collection: about 3.2%.
Pemphigus Ab inh – inhibitors of pemphigus antibody binding to human desmoglein-3 | P32926 | DSG3-coupled beads, scFv-anti-DSG3-GFP binding, flow cytometry; stronger effect = lower value | binding (percent of control), % at 10 µM | hit rate 0.48% among 310,000;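 active = binding more than 3 SD below its plate's average and above zero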
MEKK3 PB1 HTS – modulators (inhibitors or enhancers) of MEK5 binding to human MEKK3 PB1 domain; AID 1529; Q99759; binding response (% of control), % at 10 µM; hit rate 1.4% among 290,000; bead-based flow cytometry, Alexa488-MEK5 binding to MEKK3; actives lie on both sides; 0 = blocked by unlabeled MEK5, 100 = vehicle;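 active = binding response more than 3 SD above or below the average of its plate-row segment, actives on both sides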;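 note: Alexa488 bead fluorescence after subtracting the streptavidin-only scavenger bead signal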
UBC13 polyUb – blocks human UBC13 polyubiquitin chain formation; inhibition, % at 20 µM; TR-FRET; hit rate 0.47% among 330,000; in the data active = inhibition above about 45%, passing the limit was not always enough
Target sequence (P61088 whole entry, looked up): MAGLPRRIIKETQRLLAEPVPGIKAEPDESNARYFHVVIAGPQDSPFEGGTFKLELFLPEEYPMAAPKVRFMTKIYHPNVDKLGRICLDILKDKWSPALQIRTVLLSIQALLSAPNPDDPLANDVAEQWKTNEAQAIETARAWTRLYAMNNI
MEKK2wt PB1 HTS – raises or lowers MEK5 binding to wildtype human MEKK2 PB1 domain | binding response (% of control), % at 10 µM | AID 1531 | Q9Y2U5 | hit rate 1.1% among 290,000 | bead flow cytometry, Alexa488-MEK5 binding to MEKK2 WT; actives lie on both sides; in the data active = binding response below about 67% or above about 130%
Apaf-1 inh – inhibitors of human Apaf-1 apoptosome. hit rate 0.71% among 330,000. AID 489030. O14727. reconstituted apoptosome caspase-3 activity, DEVD-Rh110 fluorescence. inhibition, % at 20 µM; active = inhibition of at least 40% at 20 µM
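Material: reconstituted apoptosome with Apaf-1, cytochrome c, caspase-9, procaspase-3, dATP; medium: pH 7.5 Hepes buffer with CHAPS, BSA, DTT; also added: cytochrome c and DEVD-Rh110 substrate; timing: 30 min plus 50 min, RT; signal: Rh110 fluorescence intensity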
MEKK2 mut-MEK5 – signal of MEK5 binding to mutant human MEKK2 PB1 domain | hit rate 0.35% among 290,000 | percent response, % at 10 µM | bead flow cytometry, Alexa488-MEK5 binding to MEKK2 mutant; in the data active = percent response above about 24%, passing the limit was not always enough
MEKK2wt confirm – raises or lowers MEK5 binding to wildtype human MEKK2, retest; shares compounds with MEKK3 PB1 HTS; bead flow cytometry, Alexa488-MEK5 binding to MEKK2 WT; actives lie on both sides; binding response (% of control), % at 10 µM; hit rate 2.4% among 5,900; AID 1892; in the data active = binding response below about 16% or above about 210%; inactive = in between
MEKK2mut-MEK5 – signal of MEK5 binding to mutant human MEKK2, retest; shares compounds with MEKK3 PB1 HTS; bead flow cytometry, Alexa488-MEK5 binding to MEKK2 mutant; percent response, % at 10 µM; hit rate 2% among 5,900; AID 1893; in the data active = percent response mostly above about 71%, no sharp cut-off; inactive = mostly below about 38%;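 note: higher means compound restores mutant binding toward wildtype level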
MEKK3 confirm – confirmation of inhibitors of MEK5 binding to human MEKK3. shares compounds with MEKK3 PB1 HTS. bead flow cytometry, Alexa488-MEK5 binding to MEKK3; stronger effect = lower value. binding response (% of control), % at 10 µM. hit rate 1.8% among 5,900. AID 1894;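 active = binding response below 72% of control, or above a set upper limit, though filed actives all read lower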
Casp3 counter – caspase-3 inhibition (UBC13 counter-screen). inhibition, % at 20 µM. AID 488856. Recombinant caspase-3, Caspase-Glo 3/7 luminescence, 60 min. hit rate 4% among 1,400. shares compounds with UBC13 polyUb;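 active = mean inhibition across replicates above about 26%, limit read from the data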
Target sequence (P42574 whole entry, looked up): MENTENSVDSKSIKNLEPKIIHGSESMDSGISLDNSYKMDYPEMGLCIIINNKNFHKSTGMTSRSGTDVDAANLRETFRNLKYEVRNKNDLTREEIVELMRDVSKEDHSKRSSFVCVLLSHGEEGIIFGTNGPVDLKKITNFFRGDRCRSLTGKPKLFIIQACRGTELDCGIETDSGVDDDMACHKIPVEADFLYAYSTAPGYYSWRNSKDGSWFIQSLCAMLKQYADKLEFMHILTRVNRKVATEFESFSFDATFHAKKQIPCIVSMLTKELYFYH
UBC13 conf – human UBC13 polyubiquitin inhibition, confirmed; UBC13 polyubiquitination, TR-FRET, biochemical; hit rate 68% among 1,400; AID 488859; inhibition, % at 10 µM; shares compounds with UBC13 polyUb; in the data active = inhibition above about 45%
Apaf-1 inh conf2 – Apaf-1 inhibition, single-dose confirmed; shares compounds with Apaf-1 inh; hit rate 25% among 1,800; inhibition, % at 20 µM; reconstituted apoptosome, caspase-3 DEVD-Rh110 fluorescence;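 active = mean inhibition of at least 40% at 20 µM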
Rh110 interf inh – Rh110 signal interference in Apaf-1 inhibitor counter-screen; Rh110 fluorescence interference, quenched caspase reaction; AID 504615; 1,800 tested, under 10 active; shares compounds with Apaf-1 inh; activation (fluorescence interference), % at 20 µM;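 active = signal rise of 40% or more at 20 µM, treated as a fluorescence artifact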
Apaf1 inh interf – counter-screen for Apaf-1 inhibitors: fluorescence interference, dose response; shares compounds with Apaf-1 inh; fluorescence interference counterscreen, Apaf-1 assay format; IC50, µM; 460 tested, under 10 active; AID 588538; call rule not given here
Numbers stand for hits; - = inactive; ? = inconclusive; . = no result given; [ ] = another dose, or the depositor's remark.

SMILES | Pemphigus Ab inh | MEKK3 PB1 HTS | UBC13 polyUb | MEKK2wt PB1 HTS | Apaf-1 inh | MEKK2 mut-MEK5 | MEKK2wt confirm | MEKK2mut-MEK5 | MEKK3 confirm | Casp3 counter | UBC13 conf | Apaf-1 inh conf2 | Rh110 interf inh | others
COc1cc(OC)c2c(-c3ccccc3)cc(=O)oc2c1C(CCN1CCCC(C)C1)c1ccc2c(c1)OCO2 (stereo unspecified) | - | - | - | 183 | 56 | 26 | - | - | - | . | . | - | -
COc1ccc(C(CCN2CCCCC2)c2c(OC)cc(OC)c3c(-c4ccccc4)cc(=O)oc23)cc1 (stereo unspecified) | - | - | 68 | 182 | 55 | 26 | - | - | - | - | - | - | -
O=C(NCCNC(=O)Oc1cccc2ccccc12)Oc1cccc2ccccc12 | - | . | . | . | . | . | . | . | . | . | . | . | .
O=C(Cn1cc2c(n1)CCCC2)NCCCN1CCCC1 | - | - | - | 134 | 41 | - | - | - | - | . | . | - | -
C[C@@H](CN1C2=NC[C@H](Cc3ccccc3)N2C[C@H]1Cc1ccc(O)cc1)NC(=O)CCC1CCCCC1 | - | - | 66 | 146 | 41 | - | - | - | - | - | - | - | -
COC(=O)c1ccc(C2Nc3ccc(/C(C)=N/NC(=O)C(OC)c4ccccc4)cc3C3C=CCC32)cc1 (stereo unspecified) | - | - | - | - | - | - | . | . | . | . | . | . | .
CCn1c(SCC(=O)c2ccc(Cl)cc2)nnc1-c1ccoc1C | - | - | - | - | - | - | . | . | . | . | . | . | .
CCN(CC)CCOC(=O)c1ccc(NC(=O)CCCN2C(=O)S/C(=C/c3ccc(OC)cc3)C2=S)cc1 | - | - | - | 192 | 44 | 44 | - | - | - | . | . | - | -
CCN(C(=O)COC(=O)c1cc(-c2ccc3cc(OC)ccc3c2)nc2ccccc12)C1CCS(=O)(=O)C1 (stereo unspecified) | . | - | ? | - | - | - | . | . | . | . | . | . | .
Oc1ccccc1/C=N/Nc1cc(N2CCCC2)nc(N2CCCC2)n1 | - | - | - | 181 | 98 | - | - | - | - | . | . | 100 | - | Apaf1 inh interf=-
O=C(Nc1cc(C(F)(F)F)ccc1Cl)C(NCc1ccccc1)c1ccccc1 (stereo unspecified) | - | - | - | - | - | - | . | . | . | . | . | . | .
CCOc1ccc(C(=O)Nc2sc3c(c2C(=O)OC)CC(C)(C)NC3(C)C)cc1 | - | - | 52 | 152 | 41 | - | - | - | - | - | - | - | -
CCCCCc1cc(=O)oc2c(C(CCN3CCCC(C)C3)c3ccc(N(C)C)cc3)c(OC)cc(OC)c12 (stereo unspecified) | - | - | - | 149 | 68 | 50 | - | - | - | . | . | - | -
COC(=O)c1ccc2c(=O)n(CCCCCC(=O)NCc3ccccc3)c(=O)[nH]c2c1 | - | - | - | - | - | - | . | . | . | . | . | . | .
CN(C)CCCNc1cc(C(C)(C)C)nc2c(-c3ccc(Cl)cc3)cnn12 | - | - | 89 | 190 | 58 | - | 250 | 89 | - | - | 95 | - | -
CCN1/C(=C/c2ccc3cc(C)ccc3[n+]2CC)Sc2cc(C)c(C)cc21 | - | 44[inhibitor] | - | 37 | 64 | - | - | - | 58 | . | . | 60 | - | Apaf1 inh interf=-
COCC(=O)O[C@]1(CCN(C)CCCc2nc3ccccc3[nH]2)CCc2cc(F)ccc2[C@@H]1C(C)C | - | - | 67 | 172 | 54 | - | - | - | - | - | 60 | - | -
C/C(COc1ccccc1)=N\NC(=O)c1nnn(-c2nonc2N)c1CSc1ccc(C)cc1 | - | . | . | . | . | . | . | . | . | . | . | . | .
CCOC(=O)c1c(-c2ccc(-c3ccccc3)cc2)csc1NC(=O)CNCCN(C)C | - | - | 79 | 286 | 42 | 69 | 238 | 141 | - | - | 85 | 47 | - | Apaf1 inh interf=-
COc1ccc(C)cc1Nc1n[n+](-c2ccccc2)c(-c2c(Cl)cccc2Cl)s1 | . | - | - | - | - | - | . | . | . | . | . | . | .
CCCSc1nc(N)nc2c1ncn2C1OC(CO)C(O)C1O (stereo unspecified) | - | . | . | . | . | . | . | . | . | . | . | . | .
CC(C)C[C@H](NC(=O)[C@H](Cc1ccccc1)n1c(=O)[nH]c2ccccc2c1=O)C(=O)N1CCC[C@@H]1C(=O)O | - | - | - | - | - | - | . | . | . | . | . | . | .
CCN1CCN(CCNC(=O)c2ccc3nc(-c4cccc(C)c4)c(-c4cccc(C)c4)nc3c2)CC1 | - | - | 54 | 151 | 47 | 25 | . | . | . | - | 84 | . | .
COc1cc(OC)c2c(-c3ccccc3)cc(=O)oc2c1C(CCN1CCCCC1)c1ccc(N(C)C)cc1 (stereo unspecified) | - | - | 51 | 183 | 54 | - | - | - | - | - | - | - | -
CCCCCc1ccc(OCCCC[n+]2ccc(C)cc2)c(CCCCC)c1 | - | - | - | 186 | 56 | - | - | - | - | . | . | - | -
C[C@H](CO)N1C[C@H](C)[C@@H](CN(C)C(=O)Nc2ccc(F)cc2)Oc2cc(Br)ccc2S1(=O)=O | - | . | . | . | . | . | . | . | . | . | . | . | .
O=[N+]([O-])c1ccc(NC(=S)NCC(c2cccnc2)N2CCOCC2)cc1 (stereo unspecified) | - | - | - | - | - | - | . | . | . | . | . | . | .
CCCOc1c(Br)cc(C(=O)OCc2cc(=O)n3ccsc3n2)cc1OC | - | . | . | . | . | . | . | . | . | . | . | . | .
